Experimental findings from ChEMBL document CHEMBL1145237, “Amide derivatives of 9,11-seco-estra-1,3,5(10)-trien-11-oic acid as modified orally active estrogen agonists with moderate antagonistic activity” (Bioorg Med Chem Lett, 2005) are described below.

Molecules are shown by their SMILES.

Assay [1] deals with T1, Estrogen receptor (Rattus norvegicus) (UniProt P06211+Q62986).
The species entered for assay [2] is Rattus norvegicus. The assay can be described thus: Percent inhibition of ethynylestradiol-induced uterine weight gain in ovariectomized immature rats. The note with it: concentration not given here. On the set-up: concentration or dose not given beside the values.
Assay [3] deals with T1, Estrogen receptor (Rattus norvegicus). The assay can be described thus: Estrogenic activity in rat uterine weight assay. The format is functional.
The target is the same in assay [4]. The assay can be described thus: Estrogenic activity as percent gain in rat uterine weight at 10 mg/kg/day. In kind it is functional, organism-based. An outline of the steps: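 Immature female rats were dosed orally once daily on days 28–30 of age at 10 mg/kg, with a vehicle-only control group. At autopsy on day 31, 24 h after the last dose, vaginal opening and vaginal-smear cornification were scored, and the blotted uterus was weighed fresh. Uterine gain was expressed as percent of vehicle control, as mean ± SEM of at least six observations per group.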

Assay [5] has the same target. Nature of the assay: Relative binding affinity for immature rat cytosolic estrogen receptor. The format is protein assay. The procedure, abridged: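 Rat uterine cytosol receptor (20–21-day-old animals, pH 7.4 Tris-EDTA buffer) was incubated in triplicate for 18 h at 4 °C with fixed [3H]-estradiol and graded competitor concentrations, with DMF ≤5% final. Bound ligand was separated with dextran-coated charcoal and counted. Percent bound versus log concentration was plotted, and the 50%-inhibition concentration was compared with that of estradiol to give RBA.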

Take `CCCNC(=O)C[C@@]1(C)C(C2CCc3cc(OC)ccc3C2)CC[C@@H]1OC(C)=O` (stereo not given in full): the Weight in assay [1] turned out to be 67.2 mg; in assay [3] it was 18.7 mg. This molecule gave an inhibition in assay [2] of 26.1%. The Gain in assay [4] came out at 6.63%. The molecule further showed an RBA in assay [5] of under 0.001%.

On to `COc1ccc2c(c1)CCC(C1CC[C@H](OC(C)=O)[C@@]1(C)CC(=O)NCc1ccccc1)C2` (stereo not given in full), for which the Weight was determined as 87.7 mg in assay [1] and 74.4 mg in assay [3]. For the same molecule, in assay [2], the inhibition came out at 14%. The Gain in assay [4] worked out at 362%. For the same molecule, in assay [5], the RBA was under 0.001%.

`COc1ccc2c(c1)CCC(C1CC[C@H](OC(C)=O)[C@@]1(C)CC(=O)NCCCc1ccccc1)C2` (stereo not given in full): the Weight in assay [1] was found to be 83.6 mg; in assay [3] it was 74.3 mg. In assay [2], this molecule returned an inhibition of 10%. The molecule further registered a Gain in assay [4] of 422%. The molecule further returned an RBA in assay [5] of under 0.001%.

With `CCCCCCCCCCCCNC(=O)C[C@@]1(C)C(C2CCc3cc(OC)ccc3C2)CC[C@@H]1OC(C)=O` (stereo not given in full), the Weight in assay [1] came to 90 mg; in assay [3], 82.4 mg. For the same molecule, the inhibition in assay [2] was 11.7%. In assay [4], this molecule gave a Gain of 412%. In assay [5], this molecule returned an RBA of under 0.001%.

As to `CCCCCCCCNC(=O)C[C@@]1(C)C(C2CCc3cc(OC)ccc3C2)CC[C@@H]1OC(C)=O` (stereo not given in full), the Weight was 95.9 mg in assay [1] and 87 mg in assay [3]. For the same molecule, the inhibition in assay [2] stood at 5.98%. The same molecule gave a Gain in assay [4] of 441%. The molecule also had an RBA in assay [5] of under 0.001%.

`COc1ccc2c(c1)CCC(C1CC[C@H](OC(C)=O)[C@@]1(C)CC(=O)NCCc1ccccc1)C2` (stereo not given in full): the Weight was 73 mg in assay [1] and 19 mg in assay [3]. In assay [2], this molecule came in with an inhibition of 6.41%. The Gain in assay [4] stood at 8.57%. The same molecule gave an RBA in assay [5] of under 0.001%.

For `COc1ccc(NC(=O)C[C@@]2(C)C(C3CCc4cc(OC)ccc4C3)CC[C@@H]2OC(C)=O)cc1` (stereo not given in full), the Weight stood at 77.5 mg in assay [1] and 70.7 mg in assay [3]. Besides, the inhibition in assay [2] was 20.2%. In assay [4], this molecule showed a Gain of 282%. In assay [5], this molecule came in with an RBA of under 0.001%.

As to `COc1cccc(NC(=O)C[C@@]2(C)C(C3CCc4cc(OC)ccc4C3)CC[C@@H]2OC(C)=O)c1` (stereo not given in full), the Weight came to 86 mg in assay [1] and 84.9 mg in assay [3]. Further, in assay [2], the inhibition is 15.6%. For the same molecule, the Gain in assay [4] amounted to 428%. In assay [5], this molecule yielded an RBA of under 0.001%.

In the case of `COc1ccc2c(c1)CCC(C1CC[C@H](OC(C)=O)[C@@]1(C)CC(=O)Nc1ccccc1)C2` (stereo not given in full), the Weight in assay [1] came to 69 mg; in assay [3], 18 mg. For the same molecule, the inhibition in assay [2] worked out at 11.5%. In assay [4], this molecule registered a Gain of 2.91%. The molecule further showed an RBA in assay [5] of under 0.001%.

As to `CCCCNC(=O)C[C@@]1(C)C(C2CCc3cc(OC)ccc3C2)CC[C@@H]1OC(C)=O` (stereo not given in full), the Weight was determined as 70.9 mg in assay [1] and 40.7 mg in assay [3]. The inhibition in assay [2] came out at 22.1%. In assay [4], the Gain amounted to 133%. The molecule also had an RBA in assay [5] of under 0.001%.

As for `CCCCCNC(=O)C[C@@]1(C)C(C2CCc3cc(OC)ccc3C2)CC[C@@H]1OC(C)=O` (stereo not given in full), the Weight stood at 75.3 mg in assay [1] and 23.7 mg in assay [3]. This molecule also displayed an inhibition in assay [2] of 17.2%. In assay [4], the Gain amounted to 35.2%. This molecule registered an RBA in assay [5] of under 0.001%.

A word on the inhibition: it is the percentage by which the read-out fell short of the control.
